The subject of assay [1] is HCT116 (human colon carcinoma) cancer cells. The experiment in a line: Oxygen consumption, Seahorse XF-96 Analyzer. It counts as cell-based. The settings on record: incubation for 24 hours. The gist of the method: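 HCT116 cells grown in DMEM with 10% heat-inactivated FCS and penicillin/streptomycin at 37 °C, 5% CO2. About 15 000 cells/well adhered overnight, then were exposed to test compounds for 24 h. Cells were washed and held 1 h at 37 °C without CO2 in unbuffered DMEM (5 mM glucose, 2 mM glutamine, pH 7.4). Basal OCR was read, then sequential oligomycin, CCCP, and rotenone/antimycin A. Rates normalized to total well protein.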

Assay [2] deals with caspase-3 in TET21N cells. The experiment in a line: Caspase-3 activity with fluorogenic substrate DEVD-AMC, TET21N cells. Conditions: compared with betulinic acid. Format: cell-based, human.
Assay [3] relates to caspase-3 in HCT116 cells. The experiment in a line: Caspase-3 activity with fluorogenic substrate DEVD-AMC, HCT116 cells. Format: cell-based, human. The settings on record: compared with betulinic acid.
In assay [4] the test system is HCT116 cells. The experiment in a line: Cytochrome c release from mitochondria to cytosol. Format: cell-based, human. The settings on record: concentration 3.5 μM.

These results are taken from publication PMC6072465 (MedChemComm, 2017).

SMILES strings stand for the structures.

Take `C=C(C)[C@@H]1CC[C@]2(C(=O)OCCOCCOCC[P+](c3ccccc3)(c3ccccc3)c3ccccc3)CC[C@]3(C)[C@H](CC[C@@H]4[C@@]5(C)CC[C@H](O)C(C)(C)[C@@H]5CC[C@]43C)[C@@H]12.[Br-]` [compound 9, 9′-(Triphenylphosphonio-3′,6′-dioxaoctan-1′-yl)-3β-hydroxylup-20(29)-en-28-oate bromide]: the “effect on mitochondrial respiration (oxygen consumption)” value (from here on “effect on mitochondrial respiration”) in assay [1] was “suppressed respiration in a concentration-dependent manner”. Also, the “activation of caspase-3” value in assay [2] and in assay [3] was “considerably surpassed betulinic acid in the caspase-3 activation” each time.

Consider `C=C(C)[C@@H]1CC[C@]2(C(=O)OCCOCCOCC[P+](c3ccccc3)(c3ccccc3)c3ccccc3)CC[C@]3(C)[C@H](CC[C@@H]4[C@@]5(C)CC[C@H](OC(C)=O)C(C)(C)[C@@H]5CC[C@]43C)[C@@H]12.[Br-]` [compound 7, 8′-(Triphenylphosphonio-3′,6′-dioxaoctan-1′-yl)-3β-acetoxylup-20(29)-en-28-oate bromide], for which the “effect on mitochondrial respiration” value in assay [1] is listed as “suppressed respiration in a concentration-dependent manner”.

Turning to `C=C(C)[C@@H]1CC[C@]2(C(=O)O)CC[C@]3(C)[C@H](CC[C@@H]4[C@@]5(C)CC[C@H](O)C(C)(C)[C@@H]5CC[C@]43C)[C@@H]12` [BA, betulinic acid, reference compound], the “effect on mitochondrial respiration” value in assay [1] is listed as “ineffective”. In assay [4], the “release of cytochrome c from the mitochondria to the cytosol” value is on record as “failed to trigger the release of cytochrome c”.
